Reference: ChEMBL document CHEMBL4052657, “Design, synthesis and biological evaluation of sulfonamide-substituted diphenylpyrimidine derivatives (Sul-DPPYs) as potent focal adhesion kinase (FAK) inhibitors with antitumor activity” (Bioorg Med Chem, 2017)
Values belong to the molecule of their own block, whether it stands above or below them.

What was measured:
PANC-1 [1] = experiment: Antiproliferative activity against human PANC1 cells after 72 hrs by CCK8 assay; settings: PANC-1, 72 h
BXPC-3 = experiment: Antiproliferative activity against human BxPC3 cells after 72 hrs by CCK8 assay; settings: BXPC-3, 72 h
L02 = experiment: Antiproliferative activity against human LO2 cells after 72 hrs by CCK8 assay; settings: L02, 72 h
ASPC1 [2] = experiment: Antiproliferative activity against human AsPC1 cells after 72 hrs by CCK8 assay; settings: ASPC1, 72 h
NCI-H1975 = experiment: Antiproliferative activity against gefitinib-resistant human NCI-H1975 cells harboring FAK after 72 hrs by CCK8 assay; format: functional, cell-based; settings: NCI-H1975, 72 h
How it was run: (§1)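 Cells in RPMI-1640 with 10% FBS and 1% penicillin-streptomycin, 37 °C, 5% CO2. Seeded at 3,000 to 5,000 cells/well and grown one day, then exposed to compound for 72 h at 1.25 to 40 µmol/L, five replicates per concentration. CCK-8 read-out is absorbance at 450 nm. Dose-response curves used five concentrations. IC50 is the mean of at least three separate experiments.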

Ramos = experiment: Antiproliferative activity against human Ramos cells after 72 hrs by CCK8 assay; format: functional, cell-based; how it was run: as §1
ASPC1 [3] = experiment: Induction of apoptosis in human AsPC1 cells assessed as early apoptotic cells at 10 uM after 72 hrs by Annexin-V-FITC/propidium iodide staining based flow cytometry relative to control; format: functional
How it was run: (§2)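 AsPC-1 cells at 2 to 5 ×10⁵ cells/well were treated for 72 h with DMSO solvent control or compound at 1, 5 or 10 µM in medium with 5% FBS. Cells were then […], stained with annexin V-FITC/propidium iodide and analysed by flow cytometry.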

ASPC1 [4] = experiment: Antiproliferative activity against human AsPC1 cells assessed as cell viability at 1.25 uM after 72 hrs by CCK8 assay (reference value: 96.9%); format: functional; settings: ASPC1, 72 h, read-out: Activity
ASPC1 [5] = experiment: Induction of apoptosis in human AsPC1 cells assessed as necrotic cells at 5 uM after 72 hrs by Annexin-V-FITC/propidium iodide staining based flow cytometry relative to control; format: functional; how it was run: as §2
ASPC1 [6] = experiment: Induction of apoptosis in human AsPC1 cells after 72 hrs by Annexin-V-FITC/propidium iodide staining based flow cytometry; format: functional, cell-based; how it was run: as §2
PANC-1 [7] = experiment: Antiproliferative activity against human PANC1 cells assessed as cell viability at 0.5 uM after 48 hrs by CCK8 assay (reference value: 99%); format: functional; settings: PANC-1, 48 h, read-out: Activity
ASPC1 [8] = experiment: Induction of apoptosis in human AsPC1 cells assessed as viable cells at 5 uM after 72 hrs by Annexin-V-FITC/propidium iodide staining based flow cytometry relative to control; format: functional; settings: ASPC1, 72 h, read-out: Activity; how it was run: as §2
PANC-1 [9] = experiment: Antiproliferative activity against human PANC1 cells assessed as cell viability at 0.5 uM after 72 hrs by CCK8 assay (reference value: 97.5%); format: functional; settings: PANC-1, 72 h, read-out: Activity
ASPC1 [10] = experiment: Induction of apoptosis in human AsPC1 cells assessed as late apoptotic cells at 10 uM after 72 hrs by Annexin-V-FITC/propidium iodide staining based flow cytometry relative to control; format: functional; how it was run: as §2
ASPC1 [11] = experiment: Antiproliferative activity against human AsPC1 cells assessed as cell viability at 10 uM after 48 hrs by CCK8 assay (reference value: 98.6%); format: functional; settings: ASPC1, 48 h, read-out: Activity
ASPC1 [12] = experiment: Induction of apoptosis in human AsPC1 cells assessed as viable cells at 1 uM after 72 hrs by Annexin-V-FITC/propidium iodide staining based flow cytometry relative to control; format: functional; settings: ASPC1, 72 h, read-out: Activity; how it was run: as §2
ASPC1 [13] = experiment: Antiproliferative activity against human AsPC1 cells assessed as cell viability at 5 uM after 48 hrs by CCK8 assay (reference value: 98.6%); format: functional; settings: ASPC1, 48 h, read-out: Activity
ASPC1 [14] = experiment: Antiproliferative activity against human AsPC1 cells assessed as cell viability at 1.25 uM after 48 hrs by CCK8 assay (reference value: 98.6%); format: functional; settings: ASPC1, 48 h, read-out: Activity
ASPC1 [15] = experiment: Induction of apoptosis in human AsPC1 cells assessed as late apoptotic cells at 1 uM after 72 hrs by Annexin-V-FITC/propidium iodide staining based flow cytometry relative to control; format: functional; how it was run: as §2
PANC-1 [16] = experiment: Antiproliferative activity against human PANC1 cells assessed as cell viability at 2 uM after 72 hrs by CCK8 assay (reference value: 97.5%); format: functional; settings: PANC-1, 72 h, read-out: Activity
ASPC1 [17] = experiment: Induction of apoptosis in human AsPC1 cells assessed as late apoptotic cells at 5 uM after 72 hrs by Annexin-V-FITC/propidium iodide staining based flow cytometry relative to control; format: functional; how it was run: as §2
ASPC1 [18] = experiment: Induction of apoptosis in human AsPC1 cells assessed as viable cells at 10 uM after 72 hrs by Annexin-V-FITC/propidium iodide staining based flow cytometry relative to control; format: functional; settings: ASPC1, 72 h, read-out: Activity; how it was run: as §2
ASPC1 [19] = experiment: Induction of apoptosis in human AsPC1 cells assessed as early apoptotic cells at 5 uM after 72 hrs by Annexin-V-FITC/propidium iodide staining based flow cytometry relative to control; format: functional; how it was run: as §2
PANC-1 [20] = experiment: Antiproliferative activity against human PANC1 cells assessed as cell viability at 8 uM after 24 hrs by CCK8 assay relative to control; format: functional; settings: PANC-1, 24 h, read-out: Activity
ASPC1 [21] = experiment: Antiproliferative activity against human AsPC1 cells assessed as cell viability at 10 uM after 24 hrs by CCK8 assay relative to control; format: functional; settings: ASPC1, 24 h, read-out: Activity
ASPC1 [22] = experiment: Induction of apoptosis in human AsPC1 cells assessed as necrotic cells at 1 uM after 72 hrs by Annexin-V-FITC/propidium iodide staining based flow cytometry relative to control; format: functional; how it was run: as §2
PANC-1 [23] = experiment: Antiproliferative activity against human PANC1 cells assessed as cell viability at 2 uM after 48 hrs by CCK8 assay (reference value: 99%); format: functional; settings: PANC-1, 48 h, read-out: Activity
ASPC1 [24] = experiment: Induction of apoptosis in human AsPC1 cells assessed as necrotic cells at 10 uM after 72 hrs by Annexin-V-FITC/propidium iodide staining based flow cytometry relative to control; format: functional; how it was run: as §2
PANC-1 [25] = experiment: Antiproliferative activity against human PANC1 cells assessed as cell viability at 0.5 uM after 24 hrs by CCK8 assay relative to control; format: functional; settings: PANC-1, 24 h, read-out: Activity
PANC-1 [26] = experiment: Antiproliferative activity against human PANC1 cells assessed as cell viability at 2 uM after 24 hrs by CCK8 assay relative to control; format: functional; settings: PANC-1, 24 h, read-out: Activity
ASPC1 [27] = experiment: Antiproliferative activity against human AsPC1 cells assessed as cell viability at 10 uM after 72 hrs by CCK8 assay (reference value: 96.9%); format: functional; settings: ASPC1, 72 h, read-out: Activity
PANC-1 [28] = experiment: Antiproliferative activity against human PANC1 cells assessed as cell viability at 8 uM after 48 hrs by CCK8 assay (reference value: 99%); format: functional; settings: PANC-1, 48 h, read-out: Activity
ASPC1 [29] = experiment: Antiproliferative activity against human AsPC1 cells assessed as cell viability at 1.25 uM after 24 hrs by CCK8 assay relative to control; format: functional; settings: ASPC1, 24 h, read-out: Activity
ASPC1 [30] = experiment: Induction of apoptosis in human AsPC1 cells assessed as early apoptotic cells at 1 uM after 72 hrs by Annexin-V-FITC/propidium iodide staining based flow cytometry relative to control; format: functional; how it was run: as §2
PANC-1 [31] = experiment: Antiproliferative activity against human PANC1 cells assessed as cell viability at 8 uM after 72 hrs by CCK8 assay (reference value: 97.5%); format: functional; settings: PANC-1, 72 h, read-out: Activity
ASPC1 [32] = experiment: Antiproliferative activity against human AsPC1 cells assessed as cell viability at 5 uM after 72 hrs by CCK8 assay (reference value: 96.9%); format: functional; settings: ASPC1, 72 h, read-out: Activity
ASPC1 [33] = experiment: Antiproliferative activity against human AsPC1 cells assessed as cell viability at 5 uM after 24 hrs by CCK8 assay relative to control; format: functional; settings: ASPC1, 24 h, read-out: Activity

SMILES: CNC(=O)c1ccccc1Nc1nc(Nc2ccc(NS(=O)(=O)c3ccc(C)cc3)c(C)c2)ncc1Cl
- IC50 (PANC-1 [1]): 2.99 µM
- IC50 (BXPC-3): 23.1 µM
- IC50 (L02): 27.5 µM
- IC50 (ASPC1 [2]): 2.32 µM
- IC50 (NCI-H1975): 9.56 µM
- IC50 (Ramos): 20.3 µM

SMILES: CNC(=O)c1ccccc1Nc1nc(Nc2ccc(NS(=O)(=O)c3ccc(C)cc3)cc2)ncc1Cl
- IC50 (PANC-1 [1]): 2.76 µM
- IC50 (BXPC-3): 19.4 µM
- IC50 (L02): 28.7 µM
- IC50 (ASPC1 [2]): 1.55 µM
- IC50 (NCI-H1975): 7.07 µM
- IC50 (Ramos): 6.17 µM

SMILES: CNC(=O)c1ccccc1Nc1nc(Nc2ccc(N3CCOCC3)cc2OC)ncc1Cl
- IC50 (PANC-1 [1]): > 20 µM
- IC50 (BXPC-3): 1.03 µM
- IC50 (L02): 5.37 µM
- IC50 (ASPC1 [2]): 6.73 µM

The next molecules have a lower IC50 (PANC-1 [1]) than those just listed; values first:

- IC50 (PANC-1 [1]): 1.75 µM
- IC50 (BXPC-3): 5.86 µM
- IC50 (ASPC1 [2]): 2.39 µM
- IC50 (NCI-H1975): 4.1 µM
- IC50 (Ramos): 14.4 µM
SMILES: CNC(=O)c1ccccc1Nc1nc(Nc2ccc(Oc3ccc(NS(=O)(=O)C(F)(F)F)cc3)cc2)ncc1Cl
- IC50 (L02): 3.37 µM

- IC50 (PANC-1 [1]): 0.53 µM
- IC50 (BXPC-3): 6.92 µM
- IC50 (ASPC1 [2]): 3.92 µM
- IC50 (NCI-H1975): 3.71 µM
- IC50 (Ramos): 2.18 µM
SMILES: CNC(=O)c1ccccc1Nc1nc(Nc2ccc(NS(=O)(=O)c3ccc(F)cc3)cc2)ncc1Cl
- Activity (ASPC1 [3]): 24.4%
- viability at 1.25 µM (ASPC1 [4]): 52%
- Activity (ASPC1 [5]): 1.1%
- Activity (ASPC1 [6]): Dose-dependent effect
- viability at 0.5 µM (PANC-1 [7]): 53.3%
- viability at 5 µM (ASPC1 [8]): 24%
- viability at 0.5 µM (PANC-1 [9]): 45.9%
- Activity (ASPC1 [10]): 62.9%
- viability at 10 µM (ASPC1 [11]): 47.1%
- viability at 1 µM (ASPC1 [12]): 43.6%
- viability at 5 µM (ASPC1 [13]): 76%
- IC50 (L02): 11.5 µM
- viability at 1.25 µM (ASPC1 [14]): 79.4%
- Activity (ASPC1 [15]): 27.3%
- viability at 2 µM (PANC-1 [16]): 36.2%
- Activity (ASPC1 [17]): 53.1%
- viability at 10 µM (ASPC1 [18]): 12.1%
- Activity (ASPC1 [19]): 21.8%
- viability at 8 µM (PANC-1 [20]): 42.8%
- viability at 10 µM (ASPC1 [21]): 52%
- Activity (ASPC1 [22]): 0.6%
- viability at 2 µM (PANC-1 [23]): 39.3%
- Activity (ASPC1 [24]): 0.6%
- viability at 0.5 µM (PANC-1 [25]): 71.6%
- viability at 2 µM (PANC-1 [26]): 68.8%
- viability at 10 µM (ASPC1 [27]): 23.9%
- viability at 8 µM (PANC-1 [28]): 21.3%
- viability at 1.25 µM (ASPC1 [29]): 90%
- Activity (ASPC1 [30]): 28.5%
- viability at 8 µM (PANC-1 [31]): 17.2%
- viability at 5 µM (ASPC1 [32]): 49.1%
- viability at 5 µM (ASPC1 [33]): 79.4%
